Measurements as given in paper PMC3095849 (Bioorganic & medicinal chemistry, 2011).
pIC50: −log10 of the molar value. Counter-ions that a name gives are not always drawn. Like-named read-outs stand apart in the source and are kept apart here.

Legend:
[1] = target: T1, human κ opioid receptor (Homo sapiens, UniProt P41145); details: cited from earlier work
[2] = target: T1, human κ opioid receptor; assay: Opioid binding, [3H]U69,593, CHO membranes; details: ratio of Ki values μ/κ/δ
[3] = target: T1, human κ opioid receptor; assay: [35S]GTPγS binding assay, agonist properties, kappa; format: biochemical
[4] = target: human μ opioid receptor (Homo sapiens, UniProt P35372); assay: [35S]GTPγS binding assay, agonist properties, mu; format: biochemical
human μ opioid receptor, sequence (P35372 whole entry): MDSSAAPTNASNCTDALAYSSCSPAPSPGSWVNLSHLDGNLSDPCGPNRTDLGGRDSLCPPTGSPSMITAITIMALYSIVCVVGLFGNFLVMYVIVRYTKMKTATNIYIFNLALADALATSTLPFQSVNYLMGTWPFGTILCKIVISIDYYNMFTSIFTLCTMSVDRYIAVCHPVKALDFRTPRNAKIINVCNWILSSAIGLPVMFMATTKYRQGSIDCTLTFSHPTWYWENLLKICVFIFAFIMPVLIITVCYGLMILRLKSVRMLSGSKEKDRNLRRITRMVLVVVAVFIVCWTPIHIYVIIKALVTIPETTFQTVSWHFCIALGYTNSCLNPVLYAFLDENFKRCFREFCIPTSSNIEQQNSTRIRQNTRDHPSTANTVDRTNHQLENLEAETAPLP
Outline: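 CHO cells stably expressing human μ receptor, grown in DMEM with 10% FBS at 37°C, 5% CO2. Membranes incubated with 12 concentrations of test compound in 50 mM Tris-HCl pH 7.4, 3 μM GDP, 3 mM MgCl2, 0.2 mM EGTA, 100 mM NaCl, plus 0.08 nM [35S]GTPγS, 60 min, 30°C. Nonspecific: 10 μM GTPγS. Filtration, scintillation counting. EC50 and Emax calculated. Three experiments in triplicate.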

[5] = target: T1, human κ opioid receptor; assay: [35S]GTPγS binding assay, inhibition of U50,488-stimulated binding, kappa; format: biochemical; details: read-out: Kappa (Antagonist) IC50; binding stimulated by 100 nM U50,488
Outline: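 Antagonist mode: membranes from CHO cells stably expressing human κ receptor, with 12 concentrations of test compound and 0.08 nM [35S]GTPγS. Buffer: 50 mM Tris-HCl pH 7.4, 3 μM GDP, 3 mM MgCl2, 0.2 mM EGTA, 100 mM NaCl. Incubated 60 min at 30°C. Nonspecific binding: 10 μM GTPγS. Filtered and counted. IC50 and Imax calculated. Three experiments in triplicate, mean ± SEM.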

T1 sequence (P41145 whole entry): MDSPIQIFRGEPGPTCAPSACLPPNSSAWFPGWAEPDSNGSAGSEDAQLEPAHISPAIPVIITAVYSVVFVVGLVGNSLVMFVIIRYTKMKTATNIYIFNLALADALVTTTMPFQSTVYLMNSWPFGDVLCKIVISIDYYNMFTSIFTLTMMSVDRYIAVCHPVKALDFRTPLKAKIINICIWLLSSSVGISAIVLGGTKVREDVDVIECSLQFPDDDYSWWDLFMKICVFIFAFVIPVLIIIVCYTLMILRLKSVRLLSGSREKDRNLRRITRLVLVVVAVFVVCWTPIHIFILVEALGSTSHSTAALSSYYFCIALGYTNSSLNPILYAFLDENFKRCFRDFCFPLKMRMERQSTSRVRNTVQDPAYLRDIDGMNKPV

Structure (SMILES): O=C(CCCCCCCCC(=O)Oc1ccc2c(c1)[C@@]13CCCC[C@H]1[C@@H](C2)N(CC1CCC1)CC3)Oc1ccc2c(c1)[C@@]13CCCC[C@H]1[C@@H](C2)N(CC1CCC1)CC3 [Compound 3]
- Selectivity μ : κ : δ [1]: 2/1/90

Structure (SMILES): O=C(/C=C/C(=O)Oc1ccc2c(c1)[C@@]13CCCC[C@H]1[C@@H](C2)N(CC1CCC1)CC3)Oc1ccc2c(c1)[C@@]13CCCC[C@H]1[C@@H](C2)N(CC1CCC1)CC3 [Compound 4]
- Selectivity μ : κ : δ [1]: 3/1/120

Structure (SMILES): CO[C@@]12CCCC[C@@]13CCN(CC1CCC1)[C@@H]2Cc1ccc(O)cc13 [Compound 8, (−)-14-methoxybutorphanol]
- Selectivity μ : κ : δ [2]: 1/1/58
- Functional character at κ receptor (full/partial agonist) [3]: partial κ agonists

Structure (SMILES): CO[C@@]12CCCC[C@@]13CCN(CC1CCC1)[C@@H]2Cc1ccc(OC(=O)CCCCCCCCC(=O)Oc2ccc4c(c2)[C@@]25CCCC[C@@]2(OC)[C@@H](C4)N(CC2CCC2)CC5)cc13 [Compound 9b, Bis((−)-14-methoxy-17-N-cyclobutylmethyl)morphinan-3-yl) decanedioate]
- Selectivity μ : κ : δ [2]: 1/1/50
- Functional character at κ receptor (full/partial agonist) [3]: partial κ agonists

Structure (SMILES): Nc1nc2cc3c(cc2s1)C[C@@H]1[C@@H]2CCCC[C@]32CCN1CC1CC1 [Compound 10, ATPM]
- Selectivity μ : κ : δ [1]: 31/1/592

Structure (SMILES): O=C(CCCCCCCCC(=O)Nc1nc2cc3c(cc2s1)C[C@@H]1[C@@H]2CCCC[C@]32CCN1CC1CC1)Nc1nc2cc3c(cc2s1)C[C@@H]1[C@@H]2CCCC[C@]32CCN1CC1CC1 [Compound 11, Bis((−)-3-aminothiazolo-N-cyclopropyl-methylmorphinan)sebacamide hydrochloride]
- Functional character at μ receptor (full/partial agonist) [4]: partial μ agonists
- Selectivity μ : κ : δ [2]: 24/1/460
- Functional character at κ receptor (full/partial agonist) [3]: full κ agonists
- pIC50 [5]: < 5.00

Structure (SMILES): c1c2c(cc3sc(NCCCCCCCCCCNc4nc5cc6c(cc5s4)C[C@@H]4[C@@H]5CCCC[C@]65CCN4CC4CC4)nc13)C[C@@H]1[C@@H]3CCCC[C@]23CCN1CC1CC1 [Compound 12, (−)-3,3′-(decane-1,10-diaminothiazolo)bis(cyclopropylmethyl)morphinan hydrochloride]
- Functional character at μ receptor (full/partial agonist) [4]: partial μ agonists
- Selectivity μ : κ : δ [2]: 9/1/140
- Functional character at κ receptor (full/partial agonist) [3]: full κ agonists
- pIC50 [5]: < 5.00

Structure (SMILES): CO[C@@]12CCCC[C@@]13CCN(CC1CCC1)[C@@H]2Cc1ccc(OC(=O)CCCCCCCCC(=O)OCc2ccccc2)cc13 [Compound 13b, Benzyl (−)-14-methoxy-butorphanol-3-yl decanedioate]
- Selectivity μ : κ : δ [2]: 1/1/93
- Functional character at κ receptor (full/partial agonist) [3]: partial κ agonists

Structure (SMILES): C=CCN1CC[C@]23c4c5ccc(OC(=O)CCCCCCCCC(=O)Oc6ccc7c(c6)[C@@]68CCCC[C@@]6(O)[C@@H](C7)N(CC6CCC6)CC8)c4O[C@H]2C(=O)CC[C@@]3(O)[C@H]1C5 [Compound 15a, (5α)-17-Allyl-14-hydroxy-6-oxo-4,5-epoxymorphinan-3-yl-17-((−)-N-cyclobutylmethyl-14-hydroxyl-mophinan-3-yl) decanedioate.]
- Selectivity μ : κ : δ [2]: 3/1/130
- Functional character at κ receptor (full/partial agonist) [3]: partial κ agonists

Structure (SMILES): O=C(CCCCCCCCC(=O)Oc1ccc2c(c1)[C@@]13CCCC[C@@]1(O)[C@@H](C2)N(CC1CCC1)CC3)Oc1ccc2c(c1)[C@@]13CCCC[C@H]1[C@@H](C2)N(CC1CCC1)CC3 [Compound 15b, ((−)-17-N-cyclobutylmethyl)morphinan-3-yl-((−)-14-hydroxyl-17-N-cyclobutylmethyl) morphinan-3-yl) decanedioate]
- Selectivity μ : κ : δ [2]: 1/1/110
- Functional character at κ receptor (full/partial agonist) [3]: partial κ agonists

Structure (SMILES): C=CCN1CC[C@]23c4c5ccc(OC(=O)CCCCCCCCC(=O)Oc6ccc7c(c6)[C@@]68CCCC[C@@]6(OC)[C@@H](C7)N(CC6CCC6)CC8)c4O[C@H]2C(=O)CC[C@@]3(O)[C@H]1C5 [Compound 15c, (5α)-17-allyl-14-hydroxy-6-oxo-4,5-epoxymorphinan-3-yl-((−)-14-methoxyl-17-N-cyclobutylmethyl)morphinan-3-yl) decanedioate]
- Selectivity μ : κ : δ [2]: 4/1/280
- Functional character at κ receptor (full/partial agonist) [3]: partial κ agonists
